# From PubChem
# KCNK3 inh: human KCNK3 channel inhibitors, primary screen, CHO cells, FluxOR thallium flux, B-score | FluxOR fluorescence; active compounds read low | B-score at 10 µM | 340,000 compounds, 0.84% hits;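 active = B-score under library mean minus 4 SD, starting fluorescence ratio at most library mean plus 5 SD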;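 also: more negative B-score means stronger inhibition of thallium flux through KCNK3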
# KCNQ1 pot: potentiators or activators of KCNQ1 channel, primary screen, cell-based, thallium flux, high-throughput; CHO-K1 KCNQ1, thallium flux FluxOR fluorescence; active compounds read high; 310,000 compounds, 0.35% hits; B-score at 10 µM; Potassium voltage-gated channel subfamily KQT member 1 (Homo sapiens), P51787; AID 2648, 2010;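 active = fluorescence ratio B-score, a plate-corrected score, at least three library SD, with initial intensity B-score within 5 SD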
#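 Test system: CHO-K1 cells stably expressing KCNQ1 / Medium: assay buffer / Also added: depolarizing K+/Tl+ stimulus, K2SO4 and Tl2SO4 each 12.5 mM in 5x stock / Incubation: 90 min dye loading and 20 min compound exposure, both at room temperature / Signal: thallium influx via FluxOR fluorescence, kinetic imaging / Evaluation: B score of baseline-normalized fluorescence ratio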
# hERG rescue: hERG rescue from dofetilide block, primary screen, cell-based, CHO-hERG, FluxOR thallium flux, dofetilide IC70; dofetilide IC70 present; activation (rescue from dofetilide block), less the hit threshold, % at 10 µM; 310,000 compounds, 0.51% hits; Voltage-gated inwardly rectifying potassium channel KCNH2 (Homo sapiens), Q12809;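 active = activation above the mean of controls blocked by dofetilide plus 5 SD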;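 also: thallium influx through hERG after potassium depolarization seen as dye fluorescence rise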
# Target sequence (Q12809 whole entry, looked up): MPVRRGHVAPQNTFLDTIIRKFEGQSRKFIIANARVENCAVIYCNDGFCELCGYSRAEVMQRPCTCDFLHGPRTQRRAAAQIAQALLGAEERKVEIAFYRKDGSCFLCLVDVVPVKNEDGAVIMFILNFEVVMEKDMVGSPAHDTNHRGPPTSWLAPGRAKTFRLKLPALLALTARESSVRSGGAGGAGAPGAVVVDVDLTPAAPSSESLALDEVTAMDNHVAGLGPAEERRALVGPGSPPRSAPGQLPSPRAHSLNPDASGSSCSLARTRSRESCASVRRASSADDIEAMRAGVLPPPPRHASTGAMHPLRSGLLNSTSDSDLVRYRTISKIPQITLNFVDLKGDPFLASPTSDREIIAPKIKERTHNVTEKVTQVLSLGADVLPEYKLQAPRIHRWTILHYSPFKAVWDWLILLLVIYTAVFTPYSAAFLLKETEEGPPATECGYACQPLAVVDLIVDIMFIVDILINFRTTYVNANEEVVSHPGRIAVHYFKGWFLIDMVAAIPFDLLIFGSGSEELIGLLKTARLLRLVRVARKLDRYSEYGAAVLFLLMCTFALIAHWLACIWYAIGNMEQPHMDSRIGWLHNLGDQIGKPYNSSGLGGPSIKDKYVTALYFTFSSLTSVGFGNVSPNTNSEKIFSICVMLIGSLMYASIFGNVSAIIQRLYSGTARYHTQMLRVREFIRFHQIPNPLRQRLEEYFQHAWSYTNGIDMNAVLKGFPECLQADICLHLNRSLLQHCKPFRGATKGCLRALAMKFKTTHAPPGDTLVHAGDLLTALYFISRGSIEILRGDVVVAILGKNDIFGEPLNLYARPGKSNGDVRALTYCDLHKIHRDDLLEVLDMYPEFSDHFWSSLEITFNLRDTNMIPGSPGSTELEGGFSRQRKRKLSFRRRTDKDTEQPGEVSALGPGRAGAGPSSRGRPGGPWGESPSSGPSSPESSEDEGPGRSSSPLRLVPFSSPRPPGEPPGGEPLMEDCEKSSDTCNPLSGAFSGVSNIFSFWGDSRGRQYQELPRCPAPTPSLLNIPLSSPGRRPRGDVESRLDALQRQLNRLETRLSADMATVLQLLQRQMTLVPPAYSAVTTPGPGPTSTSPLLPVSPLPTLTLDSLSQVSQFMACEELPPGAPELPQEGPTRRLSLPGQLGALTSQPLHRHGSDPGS
# KCNK9 inh: KCNK9 potassium channel inhibitors, primary screen, HEK293 cells, thallium flux; FluxOR thallium flux fluorescence; active compounds read low; AID 488922, 2010; B-score at 10 µM; 310,000 compounds, 1.2% hits;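 active = ratio B-score over 3 SD below the library mean, with starting fluorescence within 5 SD of its mean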;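 also: negative B-score means less thallium flux so channel inhibition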
# KCNQ1 inh: inhibitors of human KCNQ1 channel, primary screen, cell-based, thallium flux, high-throughput. CHO-K1 KCNQ1, FluxOR thallium flux fluorescence; active compounds read high. B-score at 10 µM. 310,000 compounds, 1.3% hits. AID 2642, 2010;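 active = compounds whose thallium flux B-score, printed positive for inhibition, exceeds three library SD while starting fluorescence stays within three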;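 also: channel opened by potassium depolarization with thallium stimulus after 20 min compound exposure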
# Kir21 block: inhibitors of mouse Kir2.1 inward-rectifier potassium channel; Inward rectifier potassium channel 2 (Mus musculus), P35561; HEK293-Kir2.1, FluxOR thallium flux fluorescence; active compounds read low; B-score at 10 µM; 310,000 compounds, 0.85% hits; AID 1672, 2009;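 active = fluorescence ratio B-score at or below minus 3 SD of library scores, with starting-brightness B-score within 2 SD, cut at about -4.2 in these data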;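 also: channel flux triggered by added potassium and thallium sulfate stimulus; B-score of peak minus minimum fluorescence over baseline after thallium stimulus; more negative B-score means stronger Kir2.1 block with less thallium influx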
# KCNK3 inh conf: retest of human KCNK3 channel inhibitors, confirmation, CHO cells, FluxOR thallium flux, triplicate; shares compounds with KCNK3 inh; FluxOR fluorescence; 0% buffer, 100% carvedilol maximal block; ratio percent of control, % at 10 µM; 2,400 compounds, 99% hits; AID 651638, 2012;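 active = ratio percent of control, averaged over triplicates, above buffer control mean plus 5 SD, cut at about 64% in these data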;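 also: ratio is the fluorescence rise from min to max over baseline after thallium stimulus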
# KCNK3 uninduced: thallium flux inhibition in non-induced cells, primary screen, counter-screen for KCNK3 inhibitor project, cell-based, non-induced KCNK3 line, FluxOR thallium, triplicate; shares compounds with KCNK3 inh; non-induced KCNK3 parental cells; active compounds read low; thallium flux ratio (lower = more inhibition) at 10 µM; 2,400 compounds, 40% hits; AID 651747, 2012;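 active = thallium flux ratio, averaged over three wells, more than 5 SD below the buffer control mean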;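 also: host cells are CHO cells without KCNK3 induction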
# Numbers stand for hits; . = inactive; / = not tested or not shown. A selection: hits, their analogues and other compounds. The true share with any hit is near 3.7%.
SMILES,KCNK3 inh,KCNQ1 pot,hERG rescue,KCNK9 inh,KCNQ1 inh,Kir21 block,KCNK3 inh conf,KCNK3 uninduced
COC(=O)COc1ccc(S(=O)(=O)Nc2ccc3c(c2)OCO3)cc1Cl,-9.7,.,.,.,.,.,98,.
CCCN1CCN(C(=O)Nc2cccc(C(F)(F)F)c2)CC1,-10,.,.,.,.,.,106,.
COCCN=c1scc(-c2ccco2)n1/N=C/c1ccc(O)c(O)c1O,.,/,/,/,/,/,/,/
OC(CN1CCN(c2ccccc2)CC1)Cn1c2ccccc2c2ccccc21 (stereo not given),.,.,.,.,.,.,/,/
c1ccc(COc2ccc3nocc3c2)cc1,.,.,.,.,.,.,/,/
CC1CCN(C(=O)Nc2cccc(NC(=O)N3CCC(C)CC3)c2)CC1,-8.96,.,.,.,.,.,111.7,.
N#Cc1ccccc1S(=O)(=O)N1CCN(C(=O)Cc2coc3cc(O)ccc23)CC1,-12.1,/,/,/,/,/,.,.
CN(Cc1cccc([N+](=O)[O-])c1)Cc1cccc2ccccc12,-11,.,.,-6.8,6,.,114,0.15
COc1ccc(N=C2SC(CC(=O)Nc3ccccc3)C(=O)N2Cc2ccccn2)cc1 (stereo not given),.,.,.,.,.,.,/,/
CC(C)C(=O)Nc1ccc(NC(=O)c2ccco2)cn1,.,.,.,.,.,.,/,/
CC(C)(C)OC(=O)NCCCC[C@H](NC(=O)c1nc[nH]c1C(=O)N1CCc2ccccc2C1)C(=O)OC(C)(C)C,.,.,.,.,.,.,/,/
Cc1cc(=O)oc(C)c1C(=O)Nc1cccnc1Cl,.,.,.,.,.,.,/,/
OC1(c2ccc(F)cc2)CCN(Cc2cccnc2)CC1,.,.,.,.,.,.,/,/
C=CCN(C(=O)CNC(=O)c1ccco1)C(C(=O)NC1CCCCC1)c1ccc(OC)cc1OC (stereo not given),.,.,.,.,.,.,/,/
c1ccc(CCNc2ncnc3scc(C4COc5ccccc5O4)c23)cc1 (stereo not given),-9.12,.,.,.,.,.,127.0,0.123
CCNc1nc(NC(C)C)nc(SCCOC(=O)c2ccccc2)n1,.,.,.,.,.,.,/,/
N=C1/C(=C\c2ccc(-c3cc(Cl)cc(Cl)c3)o2)C(=O)N=C2SC=C(c3ccccc3)N12,.,.,.,.,.,.,/,/
c1csc(-c2nc(N3CCOCC3)c3ccccc3n2)c1,.,.,.,.,.,.,/,/
Cc1nnc(SCC(=O)Nc2nsc(-c3ccc(C(C)(C)C)cc3)n2)s1,-9.9,.,.,.,.,.,102,.
O=C(CN1CCN(CC(=O)Nc2ccccc2Cc2ccccc2)CC1)Nc1ccccc1Cl,.,.,.,.,.,.,/,/
O=C(Nc1ccc(S(=O)(=O)N2CCOCC2)cc1)c1cc(-c2cc(Cl)ccc2O)n[nH]1,-8.7,.,.,.,.,.,128,0.13
